# Compound activity (PubChem)
# MBD2 inh: inhibitors of MBD2 binding to methylated DNA, primary screen, biochemical, TR-FRET, DNA-binding domain, human | Methyl-CpG-binding domain protein 2 (Homo sapiens), Q9UBB5 | MBD2 binding to methylated oligonucleotide | inhibition, % at 4.4 µM | actives 0.31% (n = 370,000) | AID 686964, 2013; in the data active = inhibition above about 13%
# UHRF1 binding: UHRF1 methylated DNA binding inhibitors, primary screen, counter-screen for MBD2 inhibitor project, biochemical, TR-FRET, human UHRF1, single concentration | E3 ubiquitin-protein ligase UHRF1 (Homo sapiens), Q96T88 | UHRF1 binding to methylated oligo | inhibition, % at 4.4 µM | actives 0.75% (n = 370,000) | AID 687016, 2013; in the data active = inhibition above about 21%;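 also: UHRF1 SRA domain binding a hemimethylated CpG hairpin DNA probe; 0% = median of test compound wells and 100% = reference inhibitor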
# Target sequence (Q96T88 whole entry, looked up, the tested form may be a part): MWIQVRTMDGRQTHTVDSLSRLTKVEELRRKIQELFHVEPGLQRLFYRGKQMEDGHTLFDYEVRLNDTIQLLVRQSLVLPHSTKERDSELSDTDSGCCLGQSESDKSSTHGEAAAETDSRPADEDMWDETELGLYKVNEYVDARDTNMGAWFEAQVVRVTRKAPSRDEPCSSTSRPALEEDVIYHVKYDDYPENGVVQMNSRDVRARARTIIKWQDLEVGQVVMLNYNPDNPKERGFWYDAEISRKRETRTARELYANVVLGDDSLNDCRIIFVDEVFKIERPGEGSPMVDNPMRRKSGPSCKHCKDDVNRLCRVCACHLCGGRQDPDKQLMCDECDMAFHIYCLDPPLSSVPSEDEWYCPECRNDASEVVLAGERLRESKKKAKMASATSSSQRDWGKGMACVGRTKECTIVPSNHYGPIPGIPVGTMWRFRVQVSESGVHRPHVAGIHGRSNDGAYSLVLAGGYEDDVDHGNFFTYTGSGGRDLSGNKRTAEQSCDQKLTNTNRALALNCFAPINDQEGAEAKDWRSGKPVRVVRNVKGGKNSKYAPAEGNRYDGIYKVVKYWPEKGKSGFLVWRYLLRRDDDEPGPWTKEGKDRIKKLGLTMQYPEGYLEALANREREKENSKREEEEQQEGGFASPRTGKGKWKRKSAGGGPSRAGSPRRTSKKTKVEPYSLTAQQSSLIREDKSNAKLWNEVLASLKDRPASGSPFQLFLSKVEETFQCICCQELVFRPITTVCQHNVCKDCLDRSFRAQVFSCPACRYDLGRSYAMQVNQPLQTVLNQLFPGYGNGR
# TDP2 inh: human TDP2 enzyme inhibitors, primary screen, biochemical, epi absorbance, recombinant enzyme; Tyrosyl-DNA phosphodiesterase 2 (Homo sapiens), O95551; T5PNP hydrolysis, p-nitrophenol absorbance 415 nm; inhibition, % at 12.8 µM; actives 0.34% (n = 370,000);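 active = inhibition above the mean of all tested compounds plus 3 SD, set per campaign, cut at about 25% in these data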;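 also: 0% = DMSO with enzyme and 100% = buffer with substrate but no TDP2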
#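 System – recombinant human TDP2 · Quantity – TDP2 enzyme at 120 nM final · Doses – single concentration, 12.8 µM nominal, with 1% DMSO · Incubation – 2 h at 37 °C · Measured by – epi absorbance of p-nitrophenol freed from T5PNP by hydrolysis · Read-out – % inhibition relative to enzyme-containing and enzyme-free wells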
# Casp6 inh: human caspase-6 inhibitors, primary screen, biochemical, VEID-R110 fluorescence, single point, set 2 | P55212 | purified caspase-6, Z-VEID-R110 cleavage fluorescence | inhibition, % at 12.5 µM | actives 0.53% (n = 350,000);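 active = mean inhibition across replicates at least about 35%, with every replicate also reaching that limit, limit read from the data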;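 also: 0% = median of neutral control wells and 100% = no fluorescence left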
# LEDGF integ inh: blockers of LEDGF/p75-dependent integrase strand transfer – biochemical, TR-FRET, high throughput, primary screen. TR-FRET IN-LEDGF/p75 DNA integration, Eu/Cy5. inhibition, % at 3.7 µM. actives 0.64% (n = 370,000);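 active = inhibition above the screen-wide mean plus 3 SD, cut at about 13% in these data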;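 also: signal is the Cy5 over europium emission ratio at 671 and 618 nm; 0% = plate median of compound wells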
# NSD2 inh: NSD2 histone methyltransferase inhibitors, primary screen, biochemical, AlphaScreen, single concentration, set 2; actives 0.54% (n = 310,000); NSD2 peptide methylation, 120 min; inhibition, % at 12.5 µM; in the data active = inhibition above about 50%
# IN multimer up: HIV-1 IN multimer formation enhancers, counter-screen for LEDGF/p75 integration inhibitor project, biochemical, TR-FRET; shares compounds with LEDGF integ inh; TR-FRET HIV-1 integrase multimerization; activation, % at 7.7 µM; actives 17% (n = 2,000); AID 1053131, 2014; in the data active = activation above about 8.9%
# TRFRET interf: TR-FRET optical interference artefacts, confirmation, artefact control for LEDGF/p75-dependent integration inhibitor project, biochemical, HIV-1 IN multimerization; TR-FRET optical interference counterscreen; 2,000 tested, under 10 active; inhibition, % at 7.7 µM; shares compounds with LEDGF integ inh;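 active = inhibition above the mean over all tested compounds plus 3 SD, which no compound reached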;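 also: 0% = integrase with antibodies and DMSO and 100% = antibodies without integrase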
# LEDGF integ conf: inhibitors of HIV-1 IN-LEDGF/p75 DNA integration, confirmation, biochemical, TR-FRET; shares compounds with LEDGF integ inh; actives 36% (n = 2,000); inhibition, % at 3.7 µM; TR-FRET LEDGF/p75-dependent HIV-1 integration; in the data active = inhibition above about 14%
# Numbers without * were called inactive; . = no result shown. A selection: hits, their analogues and other compounds. The true share with any hit is near 1.9%.
SMILES,MBD2 inh,UHRF1 binding,TDP2 inh,Casp6 inh,LEDGF integ inh,NSD2 inh,IN multimer up,TRFRET interf,LEDGF integ conf
Cc1oc(CC(C)C)cc1C(=O)Nc1ccc(C(=O)O)cc1,2,2,-9,.,16*,0,1,-5,-7
C[C@H]1CN([C@@H](C)CO)C(=O)c2cc(C3=CCCC3)cnc2O[C@@H]1CN(C)C(=O)Nc1ccccc1,.,.,.,2,.,.,.,.,.
CCCC(=O)N1CC2(CCN(Cc3nccs3)CC2)c2c([nH]c3cc(OC)ccc23)[C@@H]1CO,.,.,.,3,.,.,.,.,.
CC[C@@]1(O)C(=O)OCc2c1cc1n(c2=O)Cc2cc3c(N)cccc3nc2-1,-11,-1,15,-1,23*,.,14*,-50,10
Cc1csc(NC(=O)c2cc(-c3ccco3)nc3ccccc23)n1,5,14,-14,2,26*,5,11*,-56,48*
C[C@H](CO)N1C[C@H](C)[C@@H](CN(C)Cc2ccc(Cl)c(Cl)c2)OCc2ccccc2-c2ccccc2C1=O,.,.,.,0,.,.,.,.,.
COc1ccc([C@H]2C[C@H](O)[C@@H](n3cc(COC(=O)c4ccccc4)nn3)CN2CC2CCCCC2)cc1,1,2,-4,-2,28*,.,-1,3,-1
Cc1noc(/C=C/N(C)C)c1S(=O)(=O)N1CCCC(C(=O)NCc2cccs2)C1 (configuration not stated),-3,-1,4,2,17*,.,0,-2,-6
C[C@H]1CN([C@@H](C)CO)S(=O)(=O)c2ccc(C#CCN(C)C)cc2O[C@@H]1CN(C)Cc1ccccn1,.,.,.,12,.,.,.,.,.
COc1ccc(NCc2cc3cc(OC)ccc3[nH]c2=O)cc1,-2,-8,1,6,16*,20,2,-7,0
COc1ccc2c(c1OC)C(=O)OC2C1c2c(cc3c(c2OC)OCO3)CCN1C (configuration not stated),-3,0,-4,-1,3,.,.,.,.
CO[C@@H](CN(C)Cc1ccc2c(c1)OCO2)[C@@H](C)CN(C(=O)c1ccccc1)[C@@H](C)CO,.,.,.,0,.,.,.,.,.
N#CC1=C(N)Oc2cc(N)ccc2C1c1ccc(Cl)cc1 (configuration not stated),-3,-7,-6,-1,5,-3,.,.,.
O=C1C(=Cc2ccco2)CCCC1=Cc1ccco1,15*,52*,-2,72*,61*,22,1,-2,58*
COC(=O)c1ccc2nc(-c3cccc(Br)c3)c(Cc3cccc(F)c3)n2c1,-1,4,11,-5,-2,.,.,.,.
Cc1ccc(NC(=O)CSc2ccc3nnc(CCNC(=O)c4ccccc4)n3n2)c(C)c1,-6,-1,-6,.,43*,-2,0,-2,-4
COc1cc2cc3c(N)c(C(=O)Nc4sc(C)c(C)c4C#N)sc3nc2cc1OC,-5,3,-9,.,15*,38,27*,-94,46*
CN(c1cccc(NC(=O)CCSc2ccccc2)c1)S(C)(=O)=O,-4,-5,0,1,2,-1,.,.,.
C[C@H]1CN([C@@H](C)CO)C(=O)c2cc(-c3cccnc3)cnc2O[C@H]1CN(C)C(=O)Nc1ccccc1,.,.,.,0,.,.,.,.,.
NC(=O)CSc1nc2scc(-c3ccco3)c2c(=O)n1-c1ccccc1,1,3,-3,.,17*,.,-1,3,5
CC(C)C[C@@H](CN)NC(=O)c1nc[nH]c1C(=O)N[C@@H](Cc1ccccc1)C(=O)CNC[C@H](C)NC(=O)c1nc[nH]c1C(=O)N[C@@H](C)C(=O)O,-2,2,10,3,-3,.,.,.,.
CSc1nc(SCCO)c2sc3nc(-c4ccco4)c4c(c3c2n1)CC(C)(C)OC4,8,3,12,.,8,.,.,.,.
COCCN1C(=O)N[C@@H](c2cccc(F)c2)C(C(=O)OC)=C1C,-2,-3,7,-1,29*,.,1,-7,-5
Cc1noc(C)c1S(=O)(=O)Nc1ccc2c(c1)C(=O)N([C@H](C)CO)C[C@H](C)[C@H](CN(C)Cc1ccc(C(F)(F)F)cc1)OCCCC[C@H](C)O2,.,.,.,2,.,.,.,.,.
COC(=O)[C@@]12C[C@@H](CC(=O)N3CCN(C(=O)c4ccco4)CC3)C(=O)N(Cc3cccc4ccccc34)C1=CCC(C)(C)C2,-1,-1,3,1,21*,.,2,-9,-7
SMILES,MBD2 inh,UHRF1 binding,TDP2 inh,Casp6 inh,LEDGF integ inh,NSD2 inh,IN multimer up,TRFRET interf,LEDGF integ conf
Cc1ccc2occ(/C=N/NC(=O)c3ccccc3O)c(=O)c2c1,-1,1,-7,31,18*,3,0,0,24*
COc1ccc(S(=O)(=O)N2CCCCN3[C@H](CO)[C@@H](c4ccc(-c5cccnc5)cc4)[C@H]3C2)cc1,.,.,.,0,.,.,.,.,.
Cc1cccc(S(=O)(=O)Nc2cccc3c2C(=O)c2ccccc2-3)c1,-6,0,-10,.,5,15,.,.,.
O=C(N/C=C/c1ccco1)NCc1ccccc1,7,23*,5,42*,28*,21,14*,-73,44*
Cc1cc(NC(=O)CSc2nnc(-c3ccccc3)n2C)no1,2,2,2,2,4,0,.,.,.
COc1ccc2c3c([nH]c2c1)[C@H](CO)NCC31CCN(C(=O)C2CCCC2)CC1,.,.,.,-2,.,.,.,.,.
COc1ccc2c3c([nH]c2c1)[C@@H](CO)N(C(=O)C1CCCCC1)CC31CCN(C(=O)NC(C)C)CC1,.,.,.,0,.,.,.,.,.
Cc1cc(-c2csc(NC(=O)c3ccc(=O)[nH]c3)n2)c(C)n1Cc1ccccc1,7,1,-7,-5,17*,4,6,-29,26*
CC(=O)OC[C@]12CC[C@H]3[C@@](C)(CC[C@H]4C(C)(C)CCC[C@]34C)[C@@H]1CC(C1=CC(=O)OC1O)O2 (some centres not stated),5,4,0,21,20*,.,-3,13,63*
